ChEMBL document CHEMBL1671867, “Novel polymyxin derivatives carrying only three positive charges are effective antibacterial agents” (Antimicrob Agents Chemother, 2008)
≈ marks a conversion by molar mass, not a printed value.

How the values were obtained:
[1] = system: Escherichia coli; assay: Antibacterial activity against 5 x 10^5 CFU/ml Escherichia coli ATCC […] by Etest method in presence of […] NAB739; type: functional
[2] = system: Escherichia coli; assay: Antibacterial activity against Escherichia coli ATCC 25992 in presence of NAB7061; type: functional
[3] = system: Escherichia coli; assay: Antibacterial activity against Escherichia coli ATCC […] by Etest method in presence of NAB7061; type: functional
[4] = system: Escherichia coli; assay: Antibacterial activity against Escherichia coli ATCC 25992 by Etest method; type: functional
How it was run: (§1)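 E-strip MIC on Mueller-Hinton agar without added peptide; inoculum per manufacturer, matching CLSI M2-A9.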

[5] = system: Pseudomonas aeruginosa; assay: Antibacterial activity against Pseudomonas aeruginosa ATCC 27853by Etest method in presence of […] NAB739; type: functional
[6] = system: Pseudomonas aeruginosa; assay: Antibacterial activity against Pseudomonas aeruginosa ATCC 27853by Etest method; type: functional
How it was run: (§2)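 MICs of the antibiotic taken from E-strips on Mueller-Hinton agar, run both with and without peptide. […] Inoculum was prepared per the strip manufacturer, matching CLSI M2-A9.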

[7] = system: Acinetobacter baumannii; assay: Antibacterial activity against Acinetobacter baumannii F264 by Etest method in presence of 1 ug/ml NAB739; type: functional
[8] = system: Acinetobacter baumannii; assay: Antibacterial activity against Acinetobacter baumannii F264 by Etest method in presence of […] NAB739; type: functional
[9] = system: Acinetobacter baumannii; assay: Antibacterial activity against Acinetobacter baumannii F264 by Etest method; type: functional; how it was run: as §1
[10] = system: Acinetobacter baumannii; assay: Antibacterial activity against Acinetobacter baumannii ATCC 19606 by Etest method in presence of NAB739; type: functional
[11] = system: Acinetobacter baumannii; assay: Antibacterial activity against Acinetobacter baumannii ATCC 19606 by Etest method in presence of 1 ug/ml NAB739; type: functional
[12] = system: Acinetobacter baumannii; assay: Antibacterial activity against Acinetobacter baumannii ATCC 19606 by Etest method in presence of 0.5 ug/ml NAB739; type: functional
[13] = system: Escherichia coli; assay: Antibacterial activity against 5 x 10^5 CFU/ml Escherichia coli ATCC 25992 in presence of 16 ug/ml NAB7061 by Checkerboard method; type: functional
[14] = system: Escherichia coli; assay: Antibacterial activity against 5 x 10^5 CFU/ml Escherichia coli ATCC 25992 in presence of 8 ug/ml NAB7061 by Checkerboard method; type: functional
[15] = system: Escherichia coli; assay: Antibacterial activity against 5 x 10^5 CFU/ml Escherichia coli ATCC […] by Etest method by Etest in presence of 4 ug/ml NAB7061; type: functional
How it was run: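 Antibiotic MICs were read from E-strips on Mueller-Hinton agar containing the peptide at 1 to 16 μg/ml in twofold steps, or at a single 4 μg/ml, and on agar without peptide. The inoculum was prepared per the strip maker's instructions and matched CLSI M2-A9. Values come from two independent determinations.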

[16] = system: Escherichia coli; assay: Antibacterial activity against 5 x 10^5 CFU/ml Escherichia coli ATCC […] by Etest method by Etest in presence of 2 ug/ml NAB7061; type: functional
[17] = system: Pseudomonas aeruginosa; assay: Antibacterial activity against Pseudomonas aeruginosa ATCC 27853by Etest method in presence of 0.5 ug/ml NAB739; type: functional; how it was run: as §2
[18] = system: Pseudomonas aeruginosa; assay: Antibacterial activity against Pseudomonas aeruginosa ATCC 27853by Etest method in presence of 1 ug/ml NAB739; type: functional; how it was run: as §2
[19] = system: Pseudomonas aeruginosa; assay: Antibacterial activity against Pseudomonas aeruginosa ATCC 27853by Etest method in presence of 2 ug/ml NAB739; type: functional
[20] = system: Escherichia coli; assay: Antibacterial activity against Escherichia coli ATCC […] by Etest method in presence of 2 ug/ml NAB7062; type: functional
[21] = system: Escherichia coli; assay: Antibacterial activity against Escherichia coli IH3080 by Etest method; type: functional; how it was run: as §1
[22] = system: Escherichia coli; assay: Antibacterial activity against Escherichia coli IH3080 by Etest method in presence of 1 ug/ml NAB7061; type: functional
[23] = system: Escherichia coli; assay: Antibacterial activity against Escherichia coli IH3080 by Etest method in presence of 4 ug/ml NAB7064; type: functional
[24] = system: Escherichia coli; assay: Antibacterial activity against Escherichia coli IH3080 by Etest method in presence of NAB7061; type: functional
[25] = system: Klebsiella pneumoniae; assay: Antibacterial activity against Klebsiella pneumoniae ATCC 13883 by Etest method; type: functional; how it was run: as §2
[26] = system: Klebsiella pneumoniae; assay: Antibacterial activity against Klebsiella pneumoniae ATCC 13883 by Etest method in presence of 4 ug/ml NAB7061; type: functional; how it was run: as §2
[27] = system: Klebsiella pneumoniae; assay: Antibacterial activity against Klebsiella pneumoniae ATCC 13883 by Etest method in presence of NAB7061; type: functional; how it was run: as §2
[28] = system: Enterobacter cloacae; assay: Antibacterial activity against Enterobacter cloacae ATCC 23355 by Etest method; type: functional; how it was run: as §1
[29] = system: Enterobacter cloacae; assay: Antibacterial activity against Enterobacter cloacae ATCC 23355 […] by Etest method in presence of 4 ug/ml NAB7064; type: functional
[30] = system: Escherichia coli; assay: Antibacterial activity against Escherichia coli by Etest method in presence of 4 ug/ml NAB7061; type: functional
[31] = system: Escherichia coli; assay: Antibacterial activity against Escherichia coli NCTC13353 by Etest method in presence of 4 ug/ml NAB7062; type: functional
[32] = system: Klebsiella pneumoniae; assay: Antibacterial activity against Klebsiella pneumoniae CCUG45421 by Etest method in presence of 4 ug/ml NAB7063; type: functional
[33] = system: Klebsiella oxytoca; assay: Antibacterial activity against Klebsiella oxytoca ATCC 13182 by Etest method in presence of 4 ug/ml NAB7065; type: functional
[34] = system: Enterobacter cloacae; assay: Antibacterial activity against Enterobacter cloacae CCUG52947 by Etest method in presence of 4 ug/ml NAB7067; type: functional
[35] = system: Enterobacter cloacae; assay: Antibacterial activity against Enterobacter cloacae by Etest method in presence of 4 ug/ml NAB7068; type: functional
[36] = system: Citrobacter freundii; assay: Antibacterial activity against Citrobacter freundii ATCC 8090 by Etest method in presence of 4 ug/ml NAB7069; type: functional
[37] = system: Acinetobacter baumannii; assay: Antibacterial activity against Acinetobacter baumannii by Etest method in presence of 4 ug/ml NAB7071; type: functional
[38] = system: Serratia marcescens; assay: Antibacterial activity against Serratia marcescens ATCC 8100 by Etest method in presence of 4 ug/ml NAB7072; type: functional
[39] = system: Proteus mirabilis; assay: Antibacterial activity against Proteus mirabilis ATCC 29906 by Etest method in presence of 4 ug/ml NAB7073; type: functional
[40] = system: Proteus vulgaris; assay: Antibacterial activity against Proteus vulgaris ATCC 13315 by Etest method in presence of 4 ug/ml NAB7074; type: functional
[41] = system: Pseudomonas aeruginosa; assay: Antibacterial activity against Pseudomonas aeruginosa ATCC 27853 by Etest method in presence of 4 ug/ml NAB7075; type: functional
[42] = system: Escherichia coli; assay: microbe, parasite or virus in culture; conditions: ATCC 25992
[43] = system: Escherichia coli; assay: microbe, parasite or virus in culture; conditions: ATCC 25992; remark: listed apart in the source
[44] = system: Escherichia coli; assay: microbe, parasite or virus in culture; conditions: ATCC 25992; remark: listed apart in the source
[45] = system: Escherichia coli; assay: microbe, parasite or virus in culture; conditions: ATCC 25992; remark: listed apart in the source

CO[C@H]1/C=C/O[C@@]2(C)Oc3c(C)c(O)c4c(O)c(c(/C=N/N5CCN(C)CC5)c(O)c4c3C2=O)NC(=O)/C(C)=C\C=C\[C@H](C)[C@H](O)[C@@H](C)[C@@H](O)[C@@H](C)[C@H](OC(C)=O)[C@@H]1C [RIFAMPIN]
MIC [1]: 12 µg/mL | fractional inhibitory concentration index (FICI) [2]: <=0.128 | fractional inhibitory concentration index (FICI) [3]: 0.071 | MIC [4]: 8 µg/mL (≈ 9.72 µM) | MIC [5]: 32 µg/mL | MIC [6]: 32 µg/mL (≈ 38.9 µM) | MIC [7]: 0.016 µg/mL | MIC [8]: 0.38 µg/mL | MIC [9]: 12 µg/mL (≈ 14.6 µM) | fractional inhibitory concentration index (FICI) [10]: 0.126 | MIC [11]: 0.006 µg/mL | MIC [12]: 0.047 µg/mL | MIC [13]: 0.031 µg/mL | MIC [14]: 0.031 µg/mL | MIC [15]: 0.016 µg/mL | MIC [16]: 0.064 µg/mL | MIC [17]: 32 µg/mL | MIC [18]: 16 µg/mL | MIC [19]: 4 µg/mL | MIC [20]: 0.064 µg/mL | MIC [21]: 8 µg/mL (≈ 9.72 µM) | MIC [22]: 0.25 µg/mL | MIC [23]: 0.023 µg/mL | MIC [24]: ≤ 0.055 µg/mL | MIC [25]: > 16 µg/mL | MIC [26]: 0.064 µg/mL | MIC [27]: ≤ 0.073 µg/mL | MIC [28]: 12 µg/mL (≈ 14.6 µM) | MIC [29]: 0.008 µg/mL | MIC [30]: 0.016 µg/mL | MIC [31]: 0.064 µg/mL | MIC [32]: 2 µg/mL | MIC [33]: 0.032 µg/mL | MIC [34]: 0.032 µg/mL | MIC [35]: 0.016 µg/mL | MIC [36]: 0.023 µg/mL | MIC [37]: 0.032 µg/mL | MIC [38]: 16 µg/mL | MIC [39]: 1 µg/mL | MIC [40]: 1 µg/mL | MIC [41]: 12 µg/mL | MIC [42]: 8 µg/mL (≈ 9.72 µM) | MIC [43]: 8 µg/mL (≈ 9.72 µM) | MIC [44]: 8 µg/mL (≈ 9.72 µM) | MIC [45]: 8 µg/mL (≈ 9.72 µM)
